The test system of assay [1] is Rattus norvegicus. The experiment in a line: The concentration yielding a half maximal decrease of the 5-HTP was determined in rat brain striatum; inactive at 50 umol/kg. The assay is classed as functional, organism-based. The procedure, abridged:
(§1)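 Reserpine-pretreated (5 mg/kg sc, 18 h) male Sprague-Dawley rats, 200–300 g; compounds in saline given sc. DOPA and 5-HTP in limbic system, striatum and hemispheres measured by HPLC with electrochemical detection. Dose–response curves of 4–6 doses (n = 4) per area, fitted to variable-slope sigmoid on log data to give ED50.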

In assay [2] the test system is Rattus norvegicus. The experiment in a line: Motor activity was measured by motility testing on injecting the compound subcutaneously into rats at the dose of 12.5 uM/Kg. The assay is classed as functional. A digest of the protocol: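 Rats given reserpine 5 mg/kg sc 18 h beforehand, then test compound sc in neck (n = 4). Placed singly in photocell motility meters straight after dosing; counts recorded for 30 min, gross behaviour observed throughout. Value as counts/30 min with SEM.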

For assay [3], the system named is Rattus norvegicus. The assay can be described thus: The concentration yielding a half maximal decrease of the DOPA was determined in rat limbic system; Partial response at 50 umol/kg. The assay is classed as functional, organism-based.
Assay [4] concerns Rattus norvegicus. The assay can be described thus: The concentration yielding a half maximal decrease of the DOPA was determined in rat brain striatum; Partial response at 50 umol/kg. The format is functional, organism-based.
The subject of assay [5] is Rattus norvegicus. The experiment in a line: The concentration yielding a half maximal decrease of the 5-HTP was determined in rat brain hemispheres; inactive at 50 umol/kg. The assay is classed as functional, organism-based. The procedure, abridged:
as §1

Assay [6] relates to Rattus norvegicus. The experiment in a line: The concentration yielding a half maximal decrease of the DOPA was determined in rat brain hemispheres; inactive at 50 umol/kg. The assay is classed as functional, organism-based. A digest of the protocol: as §1
The subject of assay [7] is Rattus norvegicus. The experiment in a line: The concentration yielding a half maximal decrease of the 5-HTP was determined in rat limbic system; Partial response at 50 umol/kg. The assay is classed as functional, organism-based. The procedure, abridged:
as §1

Activity calls are given as the source filed them. No cut-off for these calls is given here.

Consider `CCCN(CCC)C1CCc2cc3cc[nH]c3cc2C1` (configuration not stated), for which the ED50 result in assay [1], in assay [5] and in assay [6] was “inactive” each time. For the same compound, in assay [2], the Activity stood at 51 Counts 30min-1. For the same compound, the ED50 result in assay [3], in assay [4] and in assay [7] was “Weak activity” in each case.

Source of the values: ChEMBL document CHEMBL1127349, “6,7,8,9-Tetrahydro-N,N-di-n-propyl-3H-benzindol-8-amines. Derivatives as potent and orally active serotonin 5-HT1A receptor agonists” (J Med Chem, 1994).
